Assay results published in ChEMBL document CHEMBL1134472, “Synthesis and NMR-driven conformational analysis of taxol analogues conformationally constrained on the C13 side chain” (2001).
The source made the active and inactive calls. No cut-off for these calls is given here.

Assays:
[1] = biological target: Tubulin alpha chain (Sus scrofa) (UniProt P02550); test: Tubulin binding with reference to taxol was determined by tubulin assembly assay
Method in brief: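 Activity is the ED50 in a tubulin assembly assay, given as a ratio to the paclitaxel ED50 from the same assay.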

MCF7 = test: Cytotoxicity against MCF-7 cells with reference to taxol; type: functional; conditions: Homo sapiens
Method in brief: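 Result is the test compound's ED50 in MCF7 cells divided by the paclitaxel ED50 from the same cytotoxicity assay.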

Chain of Tubulin alpha chain (Sus scrofa) (P02550 whole entry, looked up): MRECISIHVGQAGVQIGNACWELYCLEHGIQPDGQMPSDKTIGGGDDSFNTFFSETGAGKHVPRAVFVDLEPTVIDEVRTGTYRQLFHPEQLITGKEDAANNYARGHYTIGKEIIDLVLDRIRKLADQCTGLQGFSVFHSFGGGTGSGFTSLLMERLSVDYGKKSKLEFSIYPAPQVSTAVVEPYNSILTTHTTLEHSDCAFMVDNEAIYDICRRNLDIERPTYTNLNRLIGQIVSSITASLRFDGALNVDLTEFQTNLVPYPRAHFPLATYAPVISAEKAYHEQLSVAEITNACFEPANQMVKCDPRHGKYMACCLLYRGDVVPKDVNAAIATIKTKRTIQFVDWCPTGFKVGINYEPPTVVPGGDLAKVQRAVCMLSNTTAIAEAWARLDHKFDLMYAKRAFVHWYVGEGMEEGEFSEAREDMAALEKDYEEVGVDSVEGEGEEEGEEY

| SMILES | ED50/ED50(Taxol) (dimensionless ratio) [1] | ED50/ED50(Taxol) (MCF7) [dimensionless ratio] | ED50 [1] |
| --- | --- | --- | --- |
| CC(=O)O[C@@]12CO[C@@H]1C[C@H](O)[C@@]1(C)C(=O)[C@H](O)C3=C(C)C(OC(=O)[C@@]4(O)CCc5ccccc5[C@@H]4NC(=O)OC(C)(C)C)C[C@@](O)([C@@H](OC(=O)c4ccccc4)[C@H]21)C3(C)C (stereo not given in full) | 30 | 239 |  |
| CC(=O)O[C@@]12CO[C@@H]1C[C@H](O)[C@@]1(C)C(=O)[C@H](O)C3=C(C)C(OC(=O)[C@@]4(O)Cc5ccccc5[C@@H]4NC(=O)OC(C)(C)C)C[C@@](O)([C@@H](OC(=O)c4ccccc4)[C@H]21)C3(C)C (stereo not given in full) | 7 |  |  |
| CC(=O)O[C@H]1C(=O)[C@@]2(C)[C@H]([C@H](OC(=O)c3ccccc3)[C@]3(O)CC(OC(=O)[C@]4(O)Cc5ccccc5[C@@H]4NC(=O)c4ccccc4)C(C)=C1C3(C)C)[C@]1(OC(C)=O)CO[C@@H]1C[C@@H]2O (stereo not given in full) |  | 1600 | inactive |
| CC(=O)O[C@H]1C(=O)[C@@]2(C)[C@H]([C@H](OC(=O)c3ccccc3)[C@]3(O)CC(OC(=O)[C@@]4(O)CCc5ccccc5[C@@H]4NC(=O)c4ccccc4)C(C)=C1C3(C)C)[C@]1(OC(C)=O)CO[C@@H]1C[C@@H]2O (stereo not given in full) | 42 | 333 |  |
| CC(=O)O[C@H]1C(=O)[C@@]2(C)[C@H]([C@H](OC(=O)c3ccccc3)[C@]3(O)CC(OC(=O)[C@@]4(O)Cc5ccccc5[C@@H]4NC(=O)c4ccccc4)C(C)=C1C3(C)C)[C@]1(OC(C)=O)CO[C@@H]1C[C@@H]2O (stereo not given in full) | 4 | 9 |  |
| CC(=O)O[C@H]1C(=O)[C@@]2(C)[C@H]([C@H](OC(=O)c3ccccc3)[C@]3(O)C[C@H](OC(=O)[C@H](O)[C@@H](NC(=O)c4ccccc4)c4ccccc4)C(C)=C1C3(C)C)[C@]1(OC(C)=O)CO[C@@H]1C[C@@H]2O [PACLITAXEL] |  | 4 |  |
